Measurements from ChEMBL document CHEMBL2146445, “Discovery of BIIB042, a Potent, Selective, and Orally Bioavailable γ-Secretase Modulator” (ACS Med Chem Lett, 2011).
Blank lines part the entries; values can stand above or below the compound they belong to. Calls of active or inactive are those of the source. No cut-off for these calls is given here.

Assays:
Cynomolgus monkey [1] = assay: Antialzheimer activity in cynomolgus monkey assessed as effect on amyloid beta 40 level in plasma at 10 mg/kg, po at 5 hrs; type: functional, organism-based; parameters: dose 10 mg/kg; conditions: Macaca fascicularis
[2] = biological target: Neurogenic locus notch homolog protein 1 (Homo sapiens) (UniProt P46531); assay: Inhibition of NICD-mediated HES1 protein expression in human H4 cells at 10 uM after 24 hrs by Western blot analysis; type: cell-based
Sequence of Neurogenic locus notch homolog protein 1 (Homo sapiens) (P46531 whole entry): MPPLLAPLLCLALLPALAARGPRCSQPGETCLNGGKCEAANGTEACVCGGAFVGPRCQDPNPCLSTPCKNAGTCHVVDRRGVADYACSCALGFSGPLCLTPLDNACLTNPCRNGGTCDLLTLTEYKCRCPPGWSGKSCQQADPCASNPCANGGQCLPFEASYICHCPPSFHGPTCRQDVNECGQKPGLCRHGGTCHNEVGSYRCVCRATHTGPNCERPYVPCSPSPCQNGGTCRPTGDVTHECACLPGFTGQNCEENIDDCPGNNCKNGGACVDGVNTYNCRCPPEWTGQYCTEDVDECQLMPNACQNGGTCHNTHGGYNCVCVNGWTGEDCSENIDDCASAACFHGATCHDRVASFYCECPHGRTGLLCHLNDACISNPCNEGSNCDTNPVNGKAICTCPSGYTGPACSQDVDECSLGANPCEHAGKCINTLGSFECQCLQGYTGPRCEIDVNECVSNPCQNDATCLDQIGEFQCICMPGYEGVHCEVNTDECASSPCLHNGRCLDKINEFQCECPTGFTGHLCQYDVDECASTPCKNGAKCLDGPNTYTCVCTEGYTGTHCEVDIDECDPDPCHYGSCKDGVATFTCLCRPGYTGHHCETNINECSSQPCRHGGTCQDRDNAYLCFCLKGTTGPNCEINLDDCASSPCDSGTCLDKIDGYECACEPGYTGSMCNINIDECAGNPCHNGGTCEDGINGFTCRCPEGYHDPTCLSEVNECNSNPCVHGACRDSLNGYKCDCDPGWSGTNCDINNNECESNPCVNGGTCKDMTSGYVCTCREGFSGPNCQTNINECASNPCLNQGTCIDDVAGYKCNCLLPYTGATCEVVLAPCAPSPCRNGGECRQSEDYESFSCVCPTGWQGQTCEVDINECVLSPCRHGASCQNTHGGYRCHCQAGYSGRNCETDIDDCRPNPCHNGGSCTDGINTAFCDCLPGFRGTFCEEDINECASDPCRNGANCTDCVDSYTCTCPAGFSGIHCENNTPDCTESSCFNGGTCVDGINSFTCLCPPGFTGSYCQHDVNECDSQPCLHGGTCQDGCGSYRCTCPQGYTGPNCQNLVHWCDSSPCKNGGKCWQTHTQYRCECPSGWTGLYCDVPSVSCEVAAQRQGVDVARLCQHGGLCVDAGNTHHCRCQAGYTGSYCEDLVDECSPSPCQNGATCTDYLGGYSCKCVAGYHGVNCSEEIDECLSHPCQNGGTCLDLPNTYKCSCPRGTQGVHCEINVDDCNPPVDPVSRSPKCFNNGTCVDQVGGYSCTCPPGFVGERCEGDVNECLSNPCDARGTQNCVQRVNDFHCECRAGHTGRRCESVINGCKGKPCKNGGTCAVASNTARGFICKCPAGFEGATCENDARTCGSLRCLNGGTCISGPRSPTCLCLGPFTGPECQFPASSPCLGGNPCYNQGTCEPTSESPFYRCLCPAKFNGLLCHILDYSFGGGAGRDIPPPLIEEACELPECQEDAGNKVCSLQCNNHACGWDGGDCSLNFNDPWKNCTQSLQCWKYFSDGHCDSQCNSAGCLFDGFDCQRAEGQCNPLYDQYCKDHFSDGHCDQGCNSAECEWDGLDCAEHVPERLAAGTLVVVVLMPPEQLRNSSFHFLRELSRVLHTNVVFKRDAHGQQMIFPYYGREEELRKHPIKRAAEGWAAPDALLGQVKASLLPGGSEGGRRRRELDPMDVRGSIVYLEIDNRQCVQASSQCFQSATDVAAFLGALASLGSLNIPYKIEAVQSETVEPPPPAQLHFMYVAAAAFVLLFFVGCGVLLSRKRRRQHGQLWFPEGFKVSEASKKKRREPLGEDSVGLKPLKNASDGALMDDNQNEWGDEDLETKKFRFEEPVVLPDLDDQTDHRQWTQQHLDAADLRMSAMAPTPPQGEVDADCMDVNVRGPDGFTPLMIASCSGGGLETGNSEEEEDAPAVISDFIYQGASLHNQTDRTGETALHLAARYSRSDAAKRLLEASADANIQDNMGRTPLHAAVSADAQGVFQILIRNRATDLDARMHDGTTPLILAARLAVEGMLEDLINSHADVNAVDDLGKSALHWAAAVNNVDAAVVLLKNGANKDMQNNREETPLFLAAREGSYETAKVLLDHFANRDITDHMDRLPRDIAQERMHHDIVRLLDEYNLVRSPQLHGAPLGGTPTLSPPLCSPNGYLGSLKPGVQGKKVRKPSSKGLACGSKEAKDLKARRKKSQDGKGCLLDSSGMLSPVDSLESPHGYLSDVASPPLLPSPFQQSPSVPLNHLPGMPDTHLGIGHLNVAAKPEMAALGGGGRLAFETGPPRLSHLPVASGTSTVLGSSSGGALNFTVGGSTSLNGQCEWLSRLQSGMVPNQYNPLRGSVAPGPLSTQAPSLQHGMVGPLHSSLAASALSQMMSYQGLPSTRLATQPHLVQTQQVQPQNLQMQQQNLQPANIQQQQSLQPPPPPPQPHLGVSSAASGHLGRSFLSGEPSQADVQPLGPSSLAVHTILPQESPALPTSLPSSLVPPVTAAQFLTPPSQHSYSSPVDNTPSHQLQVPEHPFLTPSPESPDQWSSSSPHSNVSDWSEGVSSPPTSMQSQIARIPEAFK

Rattus norvegicus [3] = assay: Antialzheimer activity in Fischer rat assessed as increase in amyloid beta 38 level in brain at 10 mg/kg, po after 4 hrs; type: functional, organism-based; parameters: dose 10 mg/kg
Cynomolgus monkey [4] = assay: Antialzheimer activity in cynomolgus monkey assessed as increase in amyloid beta 38 level in plasma at 10 mg/kg, po at 5 hrs; type: functional, organism-based; parameters: dose 10 mg/kg; conditions: Macaca fascicularis
Mus musculus [5] = assay: Antialzheimer activity in CF1 mouse assessed as increase in amyloid beta 38 level in brain at 10 mg/kg, po; type: functional, organism-based; parameters: dose 10 mg/kg
Procedure, shortened: (§1)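 Wild-type CF-1 mice received a single oral dose as a solution in ethanol:propylene glycol:10% solutol (1:1:8). Animals were sacrificed 4 h after dosing. Brain and plasma were collected for drug concentration and Aβ levels. Aβ change was expressed relative to vehicle-treated controls.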

Mus musculus [6] = assay: Antialzheimer activity in CF1 mouse assessed as effect on amyloid beta 40 level in brain at 10 mg/kg, po; type: functional, organism-based; parameters: dose 10 mg/kg; procedure, shortened: as §1
Rattus norvegicus [7] = assay: Antialzheimer activity in Fischer rat assessed as effect on amyloid beta 40 level in brain at 10 mg/kg, po after 4 hrs; type: functional, organism-based; parameters: dose 10 mg/kg
CHO [8] = assay: Modulation of gamma-secretase in CHO cells overexpressing APP V717 mutant assessed as effect on amyloid beta40 level after 17 hrs by ELISA; type: cell-based; conditions: Cricetulus griseus
Procedure, shortened: (§2)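 CHO cells overexpressing APP V717F; Aβ42, Aβ40 and Aβ38 quantified together in each well by multiplex Aβ ELISA. EC50 is the mean of at least two determinations.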

[9] = Thermodynamic solubility of the compound; type: physicochemical; conditions: read-out: Therm_solubility
Procedure, shortened: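 Thermodynamic solubility measured on the crystalline HCl salt.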

[10] = AUC (0 to 24 hrs) in rat at 10 mg/kg, po; type: ADME, organism-based; parameters: time < 24 hr, dose 10 mg/kg, route oral; conditions: plasma
[11] = AUC (0 to 24 hrs) in cynomolgus monkey at 1 mg/kg, iv; type: ADME, organism-based, Macaca fascicularis; parameters: time < 24 hr, dose 1 mg/kg, route intravenous; conditions: plasma
Procedure, shortened: (§3)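 Single-dose PK in rats, dogs and cynomolgus monkeys. The compound was given iv at 1 mg/kg in EtOH:PEG400:water (10:40:50) at 1 mL/kg. […] Values are mean ± SD, n = 3.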

[12] = Oral bioavailability in cynomolgus monkey at 10 mg/kg; type: ADME, organism-based, Macaca fascicularis; conditions: in vivo
Procedure, shortened: (§4)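 Single dose to rats, dogs and cynomolgus monkeys. IV at 1 mg/kg in EtOH:PEG400:water (10:40:50), 1 mL/kg. Oral at 10 mg/kg as crystalline HCl salt suspension in 0.5% CMC, 0.2% Tween80, 5 mL/kg. Plasma sampled over 0–24 h. Values are mean ± SD, n = 3.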

[13] = Plasma clearance in rat at 1 mg/kg, iv; type: ADME, organism-based; parameters: dose 1 mg/kg, route intravenous; procedure, shortened: as §4
[14] = Tmax in cynomolgus monkey at 10 mg/kg, po; type: ADME, organism-based, Macaca fascicularis; parameters: dose 10 mg/kg, route oral; conditions: in vivo; procedure, shortened: as §4
[15] = Plasma clearance in dog at 1 mg/kg, iv; type: ADME, organism-based, Canis lupus familiaris; parameters: dose 1 mg/kg, route intravenous; procedure, shortened: as §4
[16] = Plasma clearance in cynomolgus monkey at 1 mg/kg, iv; type: ADME, organism-based, Macaca fascicularis; parameters: dose 1 mg/kg, route intravenous; procedure, shortened: as §4
[17] = Volume of distribution at steady state in cynomolgus monkey at 1 mg/kg, iv; type: ADME, organism-based, Macaca fascicularis; parameters: dose 1 mg/kg, route intravenous; conditions: in vivo, read-out: Vdss; procedure, shortened: as §4
[18] = Tmax in rat at 10 mg/kg, po; type: ADME, organism-based; parameters: dose 10 mg/kg, route oral; conditions: in vivo; procedure, shortened: as §4
[19] = AUC (0 to 24 hrs) in cynomolgus monkey at 10 mg/kg, po; type: ADME, organism-based, Macaca fascicularis; parameters: time < 24 hr, dose 10 mg/kg, route oral; conditions: plasma
[20] = Oral bioavailability in rat at 10 mg/kg; type: ADME, organism-based; conditions: in vivo; procedure, shortened: as §4
[21] = Half life in dog at 10 mg/kg, po; type: ADME, organism-based, Canis lupus familiaris; parameters: dose 10 mg/kg, route oral; conditions: in vivo
Procedure, shortened: (§5)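 Single oral dose of 10 mg/kg given to rats, dogs or cynomolgus monkeys. The crystalline HCl salt was suspended in 0.5% CMC with 0.2% Tween80 and dosed at 5 mL/kg. […] Parameters are reported as mean ± SD, n = 3.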

[22] = Half life in rat at 10 mg/kg, po; type: ADME, organism-based; parameters: dose 10 mg/kg, route oral; conditions: in vivo; procedure, shortened: as §5
[23] = Half life in cynomolgus monkey at 10 mg/kg, po; type: ADME, organism-based, Macaca fascicularis; parameters: dose 10 mg/kg, route oral; conditions: in vivo; procedure, shortened: as §5
[24] = Half life in rat at 1 mg/kg, iv; type: ADME, organism-based; parameters: dose 1 mg/kg, route intravenous; conditions: in vivo; procedure, shortened: as §3
[25] = Tmax in dog at 10 mg/kg, po; type: ADME, organism-based, Canis lupus familiaris; parameters: dose 10 mg/kg, route oral; conditions: in vivo; procedure, shortened: as §4
[26] = Cmax in cynomolgus monkey at 10 mg/kg, po; type: ADME, organism-based, Macaca fascicularis; parameters: dose 10 mg/kg, route oral; conditions: in vivo; procedure, shortened: as §5
[27] = Cmax in rat at 10 mg/kg, po; type: ADME, organism-based; parameters: dose 10 mg/kg, route oral; conditions: in vivo; procedure, shortened: as §5
[28] = Volume of distribution at steady state in rat at 1 mg/kg, iv; type: ADME, organism-based; parameters: dose 1 mg/kg, route intravenous; conditions: in vivo, read-out: Vdss; procedure, shortened: as §4
[29] = Half life in dog at 1 mg/kg, iv; type: ADME, organism-based, Canis lupus familiaris; parameters: dose 1 mg/kg, route intravenous; conditions: in vivo; procedure, shortened: as §3
[30] = Half life in cynomolgus monkey at 1 mg/kg, iv; type: ADME, organism-based, Macaca fascicularis; parameters: dose 1 mg/kg, route intravenous; conditions: in vivo; procedure, shortened: as §3
[31] = Oral bioavailability in dog at 10 mg/kg; type: ADME, organism-based, Canis lupus familiaris; conditions: in vivo; procedure, shortened: as §4
[32] = AUC (0 to 24 hrs) in dog at 1 mg/kg, iv; type: ADME, organism-based, Canis lupus familiaris; parameters: time < 24 hr, dose 1 mg/kg, route intravenous; conditions: plasma; procedure, shortened: as §3
[33] = AUC (0 to 24 hrs) in rat at 1 mg/kg, iv; type: ADME, organism-based; parameters: time < 24 hr, dose 1 mg/kg, route intravenous; conditions: plasma; procedure, shortened: as §3
[34] = Volume of distribution at steady state in dog at 1 mg/kg, iv; type: ADME, organism-based, Canis lupus familiaris; parameters: dose 1 mg/kg, route intravenous; conditions: in vivo, read-out: Vdss; procedure, shortened: as §4
[35] = AUC (0 to 24 hrs) in dog at 10 mg/kg, po; type: ADME, organism-based, Canis lupus familiaris; parameters: time < 24 hr, dose 10 mg/kg, route oral; conditions: plasma
[36] = Cmax in dog at 10 mg/kg, po; type: ADME, organism-based, Canis lupus familiaris; parameters: dose 10 mg/kg, route oral; conditions: in vivo; procedure, shortened: as §5
Mus musculus [37] = assay: Antialzheimer activity in CF1 mouse assessed as reduction in amyloid beta42 level in brain at 30 mg/kg, po after 4 hrs by ELISA; type: functional; parameters: scale not given: the % may be the effect or the level left; procedure, shortened: as §1
CHO [38] = assay: Modulation of gamma-secretase in CHO cells overexpressing APP V717 mutant assessed as increase in amyloid beta38 level after 17 hrs by ELISA; type: cell-based; conditions: Cricetulus griseus; procedure, shortened: as §2
[39] = Drug uptake in CF1 mouse brain at 30 mg/kg, po after 4 hrs; type: ADME, organism-based; parameters: dose 30 mg/kg, route oral; conditions: read-out: Drug uptake; procedure, shortened: as §1
[40] = Modulation of gamma-secretase in CHO cells overexpressing APP V717 mutant assessed as reduction in amyloid beta42 level after 17 hrs by ELISA; type: cell-based; conditions: Cricetulus griseus; procedure, shortened: as §2
Rattus norvegicus [41] = assay: Antialzheimer activity in F344 rat assessed as reduction in amyloid beta42 level in brain at 30 mg/kg, po after 4 hrs by ELISA; type: functional, organism-based; parameters: dose 30 mg/kg
[42] = Plasma concentration in CF1 mouse at 30 mg/kg, po after 4 hrs; type: ADME, organism-based; parameters: dose 30 mg/kg, route oral
Procedure, shortened: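 Wild-type (CF-1) mice given compound orally as a solution in ethanol:propylene glycol:10% solutol (1:1:8). Animals sacrificed 4 h post-dose; brain and plasma collected for drug exposure and Aβ levels.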

- inhibition [2]: inactive
Structure (SMILES): CC1CCN([C@H](c2ccc(F)cc2)c2ccc([C@@H](C)C(=O)O)cc2-c2ccc(C(F)(F)F)cc2)CC1
- Activity (Cynomolgus monkey [1]): inactive
- Activity (Rattus norvegicus [3]): Active
- Activity (Cynomolgus monkey [4]): Active
- Activity (Mus musculus [5]): Active
- Activity (Mus musculus [6]): inactive
- Activity (Rattus norvegicus [7]): inactive
- Activity (CHO [8]): inactive

- solubility thermodynamic [9]: 20 µg/mL
- AUC(0-t) at 24 h [10]: 49700 ng·h/mL
- AUC(0-t) at 24 h [11]: 4700 ng·h/mL
- bioavailability [12]: 106%
- clearance [13]: 1.5 mL/min/kg
- Tmax [14]: 2 h
- clearance [15]: 14 mL/min/kg
- clearance [16]: 3.7 mL/min/kg
- Vd [17]: 1.7 L/kg
- Tmax [18]: 1.7 h
- AUC(0-t) at 24 h [19]: 48000 ng·h/mL
- bioavailability [20]: 47%
- half-life [21]: 2.3 h
- half-life [22]: 6.6 h
- half-life [23]: 25 h
- half-life [24]: 7.2 h
- Tmax [25]: 1.3 h
- Cmax [26]: 5900 ng/mL
- Cmax [27]: 6000 ng/mL
- Vd [28]: 0.8 L/kg
- half-life [29]: 1.3 h
- half-life [30]: 11.2 h
- bioavailability [31]: 44%
- AUC(0-t) at 24 h [32]: 1200 ng·h/mL
- AUC(0-t) at 24 h [33]: 10400 ng·h/mL
- Vd [34]: 0.9 L/kg
- AUC(0-t) at 24 h [35]: 5200 ng·h/mL
- Cmax [36]: 1400 ng/mL
Structure (SMILES): CC1CCN([C@H](c2ccc(F)cc2)c2ccc([C@@H](C)C(=O)O)cc2-c2ccc(C(F)(F)F)cc2)CC1.Cl

- concentration at 4 h [39]: 16.1 µM
- EC50 [40]: 450 nM
- concentration at 4 h [42]: 22.8 µM
Structure (SMILES): CC1CCN(C(c2ccc(F)cc2)c2ccc(C(C)(C)C(=O)O)cc2-c2ccc(C(F)(F)F)cc2)CC1 (stereo not drawn)
- Activity (Mus musculus [37]): 30%
- Activity (CHO [38]): Active
- Activity (CHO [8]): inactive
- Activity (Rattus norvegicus [41]): inactive
